Measurements gathered from unrelated publications.
Compare with care: the assays were run in different laboratories.
Target: Myosin-IIIa (MYO3A, Homo sapiens, UniProt Q8NEV4)

| SMILES | assay | conditions | remaining binding [%] |
| --- | --- | --- | --- |
| Cc1c(NC(=O)c2cc(C(N)=O)nc3cc(F)ccc23)c(C(F)(F)F)nn1Cc1ccc(C#N)cc1 | binding, competition with immobilised ligand | 1 µM | 91 |
| CCN1CCN(Cc2ccc(C(=O)Nc3ccc(C)c(Oc4ccc5c(c4)CC(=O)N5)c3)cc2C(F)(F)F)CC1 | binding, competition with immobilised ligand | 1 µM | 100 |
| O=C(c1ccc(Nc2ncc(Cl)c(-c3cc4ccccc4s3)n2)cc1)N1CCC(N2CCCC2)CC1 | binding, competition with immobilised ligand | 1 µM | 91 |
| CN(C)c1nccc(-c2cnn3ncccc23)n1 | binding | 1 µM | 100 |
| C[C@@H]1CN(c2cc(-c3nn(C)c4ccc(OC5(C)CC5)cc34)ncn2)C[C@H](C)O1 | cell-free assay, competition with immobilised ligand | 1 µM | 100 |
| C[C@@H](c1ccc(-n2cnc3c(N)ncnc32)cc1)N1CCc2nn(C)c(Cc3ccccc3)c2C1=O | binding, competition with immobilised ligand | 0.1 µM | 97 |
| FC(F)(F)Oc1cccc(-c2cnc3ccc(-c4ccncc4)nn23)c1 | cell-free assay, competition with immobilised ligand | 5 µM | 82 |
| Nc1ncc2c(n1)-c1c([nH]c3ccc(C#CC4CC4)cc13)CCCC2 | binding, competition with immobilised ligand | 1 µM | 91 |
| COc1cnc(Nc2cccc(S(N)(=O)=O)c2)nc1N1CCN(c2ccccc2)CC1 | binding, competition with immobilised ligand | 1 µM | 100 |
| c1cnn2ncc(-c3ccnc(N4CCC45COC5)n3)c2c1 | binding | 1 µM | 55 |
| O=C(c1ccc(Nc2nccc(-c3cc4ccccc4s3)n2)cc1)N1CCC(N2CCCC2)CC1 | binding, competition with immobilised ligand | 1 µM | 100 |
| CN(C)c1ncc(F)c(-c2cnn3ncccc23)n1 | binding | 1 µM | 100 |
| O=C(Nc1c[nH]nc1C(=O)NC1CCNCC1)c1cc(F)cc(F)c1 | binding, competition with immobilised ligand | 1 µM | 94 |
| c1ccc(N2CCN(Cc3nc4ccccc4[nH]3)CC2)nc1 | binding, competition with immobilised ligand | 1 µM | 100 |
| CN(c1nccc(-c2cnn3ncccc23)n1)C1CC1 | binding | 1 µM | 77 |
| O=C(NS(=O)(=O)c1ccc(NCC2CCOCC2)c([N+](=O)[O-])c1)c1ccc(N2CCN(Cc3ccc(C(F)(F)F)cc3-c3ccc(Cl)cc3)CC2)cc1Oc1cnc2[nH]ccc2c1 | cell-free assay, competition with immobilised ligand | 1 µM | 85 |
| Cc1cnn2ncc(-c3ccnc(N(C)C)n3)c2c1 | binding | 1 µM | 100 |
| CS(=O)(=O)c1cc(C2(NC(=O)c3cncc4c3cnn4-c3ccc(F)cc3)CC2)ccn1 | cell-free assay, competition with immobilised ligand | 1 µM | 85 |
| N[C@@H]1CCN(c2nccc(-c3cnn4ncccc34)n2)C1 | binding | 1 µM | 100 |
| O=C(NCCCN1CCOCC1)c1ccc(Nc2nccc(-c3cc4ccccc4s3)n2)cc1 | binding, competition with immobilised ligand | 1 µM | 87 |
| CN(C(=O)c1ccccc1)c1cc(N(C)c2ccc3c(c2)CCc2ccc(C(=O)NCCN4CCOCC4)cc2C3=O)ccc1F | cell-free assay, competition with immobilised ligand | 1 µM | 91 |
